INS-1E GSIS act = primary screen for activators of insulin secretion dependent on glucose, INS-1E cells, GLuc reporter luminescence. INS-1E GLuc reporter insulin secretion, 2-3 h. activation, % at 16.6 µM. 370,000 tested, 0.61% active. AID 743287;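 active = lowest replicate activation of at least 40%, so every replicate reaches that level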;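 note: 0% = median of neutral control wells and 100% = median of IBMX positive control wells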
GSK3 alpha inh = human GSK-3 alpha kinase inhibition; P49840; ADP-Glo luminescence, 60 min; inhibition, % at 10 µM; 320,000 tested, 0.1% active;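 active = more than half of replicates show inhibition above 20%; inconclusive = some but at most half of replicates above 20% inhibition; inactive = no replicate shows inhibition above 20%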;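 note: GST-tagged GSK-3 alpha with peptide substrate and 25 µM ATP; 0% = DMSO neutral wells and 100% = GW8510 positive control wells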
Target sequence (P49840 whole entry, looked up): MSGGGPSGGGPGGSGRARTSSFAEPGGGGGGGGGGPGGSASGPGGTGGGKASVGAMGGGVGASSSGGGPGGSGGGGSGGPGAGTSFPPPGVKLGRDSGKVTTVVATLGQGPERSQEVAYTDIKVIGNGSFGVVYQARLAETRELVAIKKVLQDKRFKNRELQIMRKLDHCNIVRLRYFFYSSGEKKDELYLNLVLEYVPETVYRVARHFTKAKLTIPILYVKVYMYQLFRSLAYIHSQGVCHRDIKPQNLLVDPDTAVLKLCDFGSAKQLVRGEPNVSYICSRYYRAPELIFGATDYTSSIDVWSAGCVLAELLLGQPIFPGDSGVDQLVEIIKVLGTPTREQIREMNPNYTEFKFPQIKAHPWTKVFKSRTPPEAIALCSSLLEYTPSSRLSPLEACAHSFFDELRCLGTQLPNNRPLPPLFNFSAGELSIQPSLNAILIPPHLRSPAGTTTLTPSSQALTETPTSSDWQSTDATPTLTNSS
STK33 inh = human STK33 kinase inhibition. AID 2661. purified STK33, MBP phosphorylation, ADP-Glo luminescence. inhibition, % at 10 µM. 320,000 tested, 0.073% active;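 active = inhibition at or above 25%, using the most active replicate where run in duplicate; inactive = inhibition below 25%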
CDK5 inh = CDK5/p35 (human) kinase inhibition | Q00535+Q15078 | Recombinant CDK5/p35, ADP-Glo luminescence, 60 min | inhibition, % at 10 µM | 330,000 tested, 0.01% active;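 active = highest replicate inhibition of at least 50% and at least 75% of replicates reaching 50%; inconclusive = only one of the two criteria met; inactive = both criteria failed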;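 note: plate controls were DMSO neutral control for no effect and GW8510 at 10 µM for full effect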
GSK3B inh = inhibitors of human GSK3beta kinase; 300,000 tested, 0.038% active; P49841; AID 2097; GST-GSK3beta kinase, ADP-Glo luminescence, 60 min; hits give low values; activity score (negative = inhibition), % at 10 µM;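 active = more than half of replicate wells score below -50%, meaning over 50% inhibition versus plate controls; inconclusive = some replicates but at most half score below -50%; inactive = no replicate scores below -50%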;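 note: 0% = median DMSO wells and -100% = median GW8510 positive control wells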
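Test system – GST-tagged human GSK3beta kinase, cell-free · Incubation – 60 min enzyme reaction, room temperature · Signal – ADP-Glo luminescence · Also added – peptide substrate and ATP at 25 µM · Controls – DMSO neutral wells and GW8510 at 20 µM as positive · Buffer or medium – Tris/MgCl2 kinase buffer · Measure – Luminescence-derived activity versus plate DMSO and GW8510 wells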
HIV Env fusion = blocks HIV Env-driven cell-cell fusion. HeLa-JRFL Env/CEM21 cell fusion, luciferase. inhibition, % at 12.3 µM. 360,000 tested, 1.1% active. AID 651610;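 active = mean replicate inhibition score of at least 50 and every replicate individually at or above 50; inconclusive = only one of the two criteria met; inactive = mean below 50 and not all replicates reaching 50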;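 note: 0% = plate neutral controls and 100% = maraviroc near 300 nM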
* hit, by the source's call; ? = inconclusive; / = no result given; [ ] = remark or other dose. An excerpt weighted towards active compounds, which were near 1.4% of everything screened.

SMILES	INS-1E GSIS act	GSK3 alpha inh	STK33 inh	CDK5 inh	GSK3B inh	HIV Env fusion
CC(C)CN(C(=O)c1ccc(S(=O)(=O)N2CCCCC2)cc1)C1CCS(=O)(=O)C1 (configuration not stated)	17	/	/	-1	1	70*
COc1ccc(S(=O)(=O)Nc2ccc3c(c2)CC(=O)N([C@H](C)CO)C[C@@H](C)[C@H](CN(C)S(=O)(=O)c2ccccc2)O3)cc1	8	/	/	/	/	3[16.7 µM]
S=c1nc[nH]c2c1[nH]c1ccc(Cl)cc12	/	0	-1	1	-2	69*
CCOC(=O)c1c(CSc2ccccc2)oc2cc(Br)c(O)c(CN(C)C)c12	-30	1	-1	1	-2	127*
OC(CSc1nc2ccccc2s1)CC(O)c1ccccc1 (configuration not stated)	/	/	/	/	/	-14[16.7 µM]
Cc1nc2ncnn2c(N2CCN(c3cccc(C(F)(F)F)c3)CC2)c1C	/	-1	-1	0	-1	60*
CCOC(=O)C1=C(C)N(C[C@@H]2CC[C@@H](Cc3ccc(-c4ccccc4)cc3)O2)C(=O)NC1c1ccc(C(F)(F)F)cc1 (some centres not stated)	15	/	/	1	/	67*
CN1C(=O)c2cc(NC(=O)c3cscn3)ccc2OC[C@H]2O[C@H](CC(=O)NCc3ccc(Cl)c(Cl)c3)CC[C@H]21	-19	/	/	/	/	68*[16.7 µM]
CC(C)(C)N1C(=O)[C@H]2[C@@H](c3ccc(Br)cc3)N3C(=O)N(c4cccc(Br)c4)C(=O)[C@@]3(Cc3ccccc3)[C@H]2C1=O	/	3	-2	0	-8	/
Clc1ccc2nc(C3CCCCC3)c(CC3CCCCC3)n2c1	/	/	/	/	/	-63
CN1C[C@@H]2[C@@H]3C(=O)N(Cc4ccccc4)C(=O)[C@@H]3[C@](Cc3ccccc3)(C1=O)N2C(=O)c1ccc(C(F)(F)F)cc1	-36	/	/	-1	/	16
C[C@H]1CN([C@@H](C)CO)C(=O)c2cc(N(C)C)ccc2O[C@@H]1CN(C)S(=O)(=O)c1cccs1	-2	/	/	/	/	5[16.7 µM]
C#CC(=O)N(c1ccc(OC)c(OC)c1)C(C(=O)NC1CCCC1)c1cccs1 (configuration not stated)	37	3	-1	-1	1	/
O=c1c2ccccc2nnn1CSc1nc2cc(Cl)ccc2c(=O)n1Cc1ccco1	/	-1	0	/	2	2
C[C@@H]1COCn2nncc2CC[C@@H](Cc2ccc(Cl)cc2)C(=O)N1	14	/	/	/	/	/
Cc1nnn(-c2nonc2N)c1C(=O)N/N=C/c1ccccc1O	1	0	-2	0	-2	-28
O=C(NCc1ccccc1)C1(C(F)(F)F)C/C(=C/CCO)CCCO1 (configuration not stated)	-1	-1	0	2	1	-27
CCCCc1cc(=O)oc2cc(O)cc(O)c12	-5	72*	2	-5	-58*	2
Cc1nn(C)c(Cl)c1NC(=O)OCc1ccc(Cl)cc1Cl	/	-2	0	1	1	73*
O=C(Cc1ccccc1)N[C@@H]1C=C[C@H](CC(=O)N2CCCCC2)O[C@@H]1CO	-1	/	/	/	/	57*[16.7 µM]
COc1ccc(OC)c(-c2cc(C(=O)Nc3c(C)nn(Cc4ccc(Cl)cc4)c3C)no2)c1	-23	/	-1	-2	0	87*
Clc1ccc(-c2cc(CN3CCOCC3)no2)cc1	147*	-2	0	0	0	-23
CC(C)NC(=O)Nc1ccc2c(c1)CC(=O)N(C)C[C@@H](C)[C@H](CN(C)C(=O)NC(C)C)O2	22	/	/	/	/	/
CCCCCCCCNS(=O)(=O)CCNCCc1ccccc1	109	/	/	1	/	9
Cc1noc(C)c1S(=O)(=O)N(C)C[C@H]1OCCCC[C@H](C)Oc2ccc(NC(=O)Nc3ccc4c(c3)OCO4)cc2C(=O)N([C@H](C)CO)C[C@@H]1C	-3	/	/	/	/	57*[16.7 µM]
SMILES	INS-1E GSIS act	GSK3 alpha inh	STK33 inh	CDK5 inh	GSK3B inh	HIV Env fusion
COCCNc1nc(NCCCN(C)C)c2sccc2n1	66*	/	/	/	/	6
COc1ccc(S(=O)(=O)Nc2ccc3c(c2)C(=O)N([C@H](C)CO)C[C@H](C)[C@@H](CN(C)C)O3)cc1	-6	/	/	/	/	-10[16.7 µM]
CCN(CC)S(=O)(=O)c1ccc(N2CCCCC2)c(NC(=O)/C(C#N)=C/c2ccc(OC)cc2)c1	-25	2	0	1	-1	16
Cc1nc(NC(=O)CSc2ccc(-c3nc4ccccc4[nH]3)cn2)sc1C	51*	15	2	2	-1	/
Cc1cc(Cl)ccc1C(=O)C1CCCN(C(=O)c2cscn2)C1 (configuration not stated)	10	-3	0	1	4	16
CCN(CC)S(=O)(=O)c1ccc(N2CCCC2)c(NC(=O)Cc2cc(OC)c(OC)c(OC)c2)c1	-4	1	-2	0	1	97*
C[C@H]1CN([C@@H](C)CO)C(=O)Cc2cc(NC(=O)Nc3ccccc3)ccc2O[C@@H]1CN(C)S(=O)(=O)c1ccccc1	-2	/	/	/	/	-2[16.7 µM]
O=C(Nc1ccc(F)cc1)Nc1ccc2c(c1)[C@@H]1C[C@H](CC(=O)N3CCCCC3)O[C@@H](CO)[C@@H]1O2	-6	/	/	/	/	75*[16.7 µM]
COc1ccc(S(=O)(=O)Nc2ccc3c(c2)CC(=O)N([C@H](C)CO)C[C@H](C)[C@H](CN(C)C(=O)NC2CCCCC2)O3)cc1	-7	/	/	/	/	-11[16.7 µM]
C[C@@H]1CN([C@H](C)CO)C(=O)c2cc(NS(=O)(=O)c3cn(C)cn3)ccc2O[C@@H](C)CCCCO[C@@H]1CN(C)C(=O)C1CCCCC1	0	/	/	/	/	-1[16.7 µM]
O=C(Nc1ccccc1)Nc1nc(-c2ccc(Cl)cc2)cs1	/	6	1	2	-1	/
O=C(N/N=C/c1ccc2c(c1)OCO2)c1ccc(Cl)cc1Cl	58*	-1	0	1	-1	-13
COc1ccc(S(=O)(=O)N[C@H]2C=C[C@H](CC(=O)N3CCN(c4ccccc4)CC3)O[C@@H]2CO)cc1	-15	/	/	/	/	59*[16.7 µM]
COc1ccc(-n2c(-c3ccc(Cl)cc3)c[nH]c2=S)cc1	200*	0	0	6	1	0
COc1ccc([C@@H]2[C@@H]3C(=O)N(C(C)(C)C)C(=O)[C@@H]3[C@]3(CC(C)C)C(=O)N(c4ccccc4)C(=O)N23)cc1	-15	-1	0	1	1	81*
CC(C)NC(=O)Nc1ccc2c(c1)CC(=O)N([C@H](C)CO)C[C@H](C)[C@H](CN(C)S(=O)(=O)c1ccccc1)O2	7	/	/	/	/	65*[16.7 µM]
COCC(=O)Nc1cccc2ccccc12	/	-1	0	-1	-1	-21
O=C(Nc1nnc(CCS(=O)(=O)c2ccc3ccccc3c2)s1)c1cccs1	106*	/	/	-1	1	42
CCOc1ncccc1C(=O)OCc1ccc(C#N)cc1	55*	0	1	1	1	-117
CC(C)NC(=O)N(C)C[C@@H]1Oc2ccc(NC(=O)C3CCCCC3)cc2CC(=O)N([C@H](C)CO)C[C@H]1C	7	/	/	/	/	18[16.7 µM]
CCOC(=O)C1=C(COC(=O)c2cccs2)NC(=O)NC1C (configuration not stated)	59*	-1	-1	-2	1	/
Cc1ccc(S(=O)(=O)Nc2nc(C)cc(NN)n2)cc1	46*	2	0	1	3	-28
Nc1nc(NC2CCCCC2)nc(NCCO)c1[N+](=O)[O-]	4	86*	3	1	-58*	-76

Screening results: PubChem BioAssay, Broad Institute
